Test results taken from ChEMBL document CHEMBL3244396, “Synthesis and antileukemic activity of 5-substituted 2,3-dihydro-6,7-bis(hydroxymethyl)-1H-pyrrolizine diesters” (J Med Chem, 1977).

Assays:
Mus musculus [1] = experiment: Toxicity in female CDF1 mouse allografted with mouse P388 cells assessed as animal survival at 50 mg/kg, ip administered daily for 9 days as Klucel suspension starting 24 hrs after tumor inoculation; assay type: organism-based; set-up: dose 50 mg/kg, route intraperitoneal; settings: in vivo
In short: (§1)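 P-388 leukemia ascitic fluid inoculated ip. Compound given ip as a suspension in Klucel (hydroxypropylcellulose), once daily for nine doses beginning 24 h post-inoculation. Acute toxicity assessed as toxicity-day survivors per group. Survival was followed up to 30 days, with 30-day survival counted as "cure". Follows NCI screening protocols.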

Mus musculus [2] = experiment: Toxicity in female CDF1 mouse allografted with mouse P388 cells assessed as animal survival at 200 mg/kg, ip administered daily for 9 days as Klucel suspension starting 24 hrs after tumor inoculation; assay type: organism-based; set-up: dose 200 mg/kg, route intraperitoneal; settings: in vivo; in short: as §1
L1210 [3] = experiment: Antileukemic activity against mouse L1210 cells allografted in female BDF1 mouse assessed as host mean survival time at 100 mg/kg, ip administered daily for 9 days as Klucel suspension starting 24 hrs after tumor inoculation relative to control; assay type: functional; settings: route intraperitoneal
In short: (§2)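 L1210 leukemia given as an ascitic fluid cell inoculum, ip, to mice of the strain and sex in each line. Test material was given ip for nine daily doses starting 24 h after inoculation, in a Klucel (hydroxypropylcellulose) suspension. Read-out is mean survival time as %T/C versus controls, with >125 taken as significant.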

Mus musculus [4] = experiment: Toxicity in female BDF1 mouse allografted with mouse L1210 cells assessed as animal survival at 25 mg/kg, ip administered daily for 9 days as Klucel suspension starting 24 hrs after tumor inoculation measured on fifth day; assay type: organism-based; set-up: dose 25 mg/kg, route intraperitoneal; settings: in vivo
In short: (§3)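 L1210 leukemia passaged as ascitic fluid and inoculated ip. Test agent given ip as a Klucel (hydroxypropylcellulose) suspension, nine daily doses starting 24 h after tumor inoculation. Acute toxicity read as toxicity-day survivors per group (out of 6), recorded on day 5. Animal weight difference T − C was also recorded. Follows NCI screening protocols.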

P388 [5] = experiment: Antitumor activity against mouse P388 cells allografted in female CDF1 mouse assessed as change in body weight at 50 mg/kg, ip administered daily for 9 days as Klucel suspension starting 24 hrs after tumor inoculation; assay type: functional; settings: route intraperitoneal
In short: (§4)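 Ascitic fluid carrying P388 cells was inoculated ip. Compound was given ip in nine daily doses, starting 24 h after inoculation, in Klucel (hydroxypropylcellulose) suspension or in saline with Tween-80. Body-weight difference (treated minus control) was recorded on day 5. Survival was scored as %T/C of median survival time, and 30-day survival counted as cure.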

Mus musculus [6] = experiment: Toxicity in female BDF1 mouse allografted with mouse P388 cells assessed as animal survival at 12.5 mg/kg, ip administered daily for 9 days as Klucel suspension starting 24 hrs after tumor inoculation; assay type: organism-based; set-up: dose 12.5 mg/kg, route intraperitoneal; settings: in vivo; in short: as §1
Mus musculus [7] = experiment: Toxicity in female CDF1 mouse allografted with mouse P388 cells assessed as animal survival at 100 mg/kg, ip administered daily for 9 days as Klucel suspension starting 24 hrs after tumor inoculation; assay type: organism-based; set-up: dose 100 mg/kg, route intraperitoneal; settings: in vivo; in short: as §1
L1210 [8] = experiment: Antileukemic activity against mouse L1210 cells allografted in female BDF1 mouse assessed as host mean survival time at 12.5 mg/kg, ip administered daily for 9 days as Klucel suspension starting 24 hrs after tumor inoculation relative to control; assay type: functional; settings: route intraperitoneal; in short: as §2
P388 [9] = experiment: Antitumor activity against mouse P388 cells allografted in female BDF1 mouse assessed as change in body weight at 12.5 mg/kg, ip administered daily for 9 days as Klucel suspension starting 24 hrs after tumor inoculation; assay type: functional; settings: route intraperitoneal; in short: as §4
P388 [10] = experiment: Antitumor activity against mouse P388 cells allografted in female BDF1 mouse assessed as disease cures by measuring 30-days host survival at 12.5 mg/kg, ip administered daily for 9 days as Klucel suspension starting 24 hrs after tumor inoculation relative to control; assay type: functional; settings: route intraperitoneal
In short: (§5)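 P388 leukemia given as an ascitic fluid cell inoculum, ip, to mice of the strain and sex in each line. Nine daily ip doses were given in a Klucel (hydroxypropylcellulose) suspension, starting 24 h after inoculation. Read-out is median survival time as %T/C, with >125 taken as significant; a "cure" means 30-day survival.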

L1210 [11] = experiment: Antileukemic activity against mouse L1210 cells allografted in female BDF1 mouse assessed as host mean survival time at 200 mg/kg, ip administered daily for 9 days as Klucel suspension starting 24 hrs after tumor inoculation relative to control; assay type: functional; settings: route intraperitoneal; in short: as §2
Mus musculus [12] = experiment: Toxicity in female BDF1 mouse allografted with mouse L1210 cells assessed as animal survival at 50 mg/kg, ip administered daily for 9 days as Klucel suspension starting 24 hrs after tumor inoculation measured on fifth day; assay type: organism-based; set-up: dose 50 mg/kg, route intraperitoneal; settings: in vivo; in short: as §3
P388 [13] = experiment: Antitumor activity against mouse P388 cells allografted in female CDF1 mouse assessed as change in body weight at 200 mg/kg, ip administered daily for 9 days as Klucel suspension starting 24 hrs after tumor inoculation; assay type: functional; settings: route intraperitoneal; in short: as §4
L1210 [14] = experiment: Antileukemic activity against mouse L1210 cells allografted in female BDF1 mouse assessed as host mean survival time at 25 mg/kg, ip administered daily for 9 days as Klucel suspension starting 24 hrs after tumor inoculation relative to control; assay type: functional; settings: route intraperitoneal; in short: as §2
Mus musculus [15] = experiment: Toxicity in female BDF1 mouse allografted with mouse P388 cells assessed as animal survival at 25 mg/kg, ip administered daily for 9 days as Klucel suspension starting 24 hrs after tumor inoculation; assay type: organism-based; set-up: dose 25 mg/kg, route intraperitoneal; settings: in vivo; in short: as §1
P388 [16] = experiment: Antitumor activity against mouse P388 cells allografted in female CDF1 mouse assessed as change in body weight at 100 mg/kg, ip administered daily for 9 days as Klucel suspension starting 24 hrs after tumor inoculation; assay type: functional; settings: route intraperitoneal; in short: as §4
P388 [17] = experiment: Antitumor activity against mouse P388 cells allografted in female BDF1 mouse assessed as change in body weight at 25 mg/kg, ip administered daily for 9 days as Klucel suspension starting 24 hrs after tumor inoculation; assay type: functional; settings: route intraperitoneal; in short: as §4
L1210 [18] = experiment: Antileukemic activity against mouse L1210 cells allografted in female BDF1 mouse assessed as change in body weight at 50 mg/kg, ip administered daily for 9 days as Klucel suspension starting 24 hrs after tumor inoculation; assay type: functional; settings: route intraperitoneal
In short: (§6)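 Ascitic fluid carrying L1210 cells was inoculated ip. Compound was given ip as a Klucel (hydroxypropylcellulose) suspension in nine daily doses, starting 24 h after inoculation. Body-weight difference (treated minus control) was recorded on day 5. Survival was scored as %T/C of mean survival time.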

[19] = Cytotoxicity against human 9KB cells treated as ethanol solution; assay type: functional; settings: read-out: ED50 (the source's name)
In short: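 Compound applied as an ethanol solution; activity read out as ED50 under the general screening protocol.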

L1210 [20] = experiment: Antileukemic activity against mouse L1210 cells allografted in female BDF1 mouse assessed as host mean survival time at 50 mg/kg, ip administered daily for 9 days as Klucel suspension starting 24 hrs after tumor inoculation relative to control; assay type: functional; settings: route intraperitoneal; in short: as §2
L1210 [21] = experiment: Antileukemic activity against mouse L1210 cells allografted in female BDF1 mouse assessed as change in body weight at 100 mg/kg, ip administered daily for 9 days as Klucel suspension starting 24 hrs after tumor inoculation; assay type: functional; settings: route intraperitoneal; in short: as §6
Mus musculus [22] = experiment: Toxicity in female BDF1 mouse allografted with mouse L1210 cells assessed as animal survival at 12.5 mg/kg, ip administered daily for 9 days as Klucel suspension starting 24 hrs after tumor inoculation measured on fifth day; assay type: organism-based; set-up: dose 12.5 mg/kg, route intraperitoneal; settings: in vivo
In short: (§7)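 Female BDF1 mice bearing ip ascitic L1210 inoculum got nine daily ip doses in a Klucel suspension, starting 24 h after tumor inoculation. Toxicity was scored as toxicity-day survivors out of the group, recorded on the fifth day. Animal weight difference (T − C) was also tabulated.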

L1210 [23] = experiment: Antileukemic activity against mouse L1210 cells allografted in female BDF1 mouse assessed as change in body weight at 25 mg/kg, ip administered daily for 9 days as Klucel suspension starting 24 hrs after tumor inoculation; assay type: functional; settings: route intraperitoneal; in short: as §6
P388 [24] = experiment: Antitumor activity against mouse P388 cells allografted in female CDF1 mouse assessed as disease cures by measuring 30-days host survival at 100 mg/kg, ip administered daily for 9 days as Klucel suspension starting 24 hrs after tumor inoculation relative to control; assay type: functional; settings: route intraperitoneal; in short: as §5
P388 [25] = experiment: Antitumor activity against mouse P388 cells allografted in female BDF1 mouse assessed as disease cures by measuring 30-days host survival at 25 mg/kg, ip administered daily for 9 days as Klucel suspension starting 24 hrs after tumor inoculation relative to control; assay type: functional; settings: route intraperitoneal; in short: as §5
P388 [26] = experiment: Antitumor activity against mouse P388 cells allografted in female CDF1 mouse assessed as disease cures by measuring 30-days host survival at 50 mg/kg, ip administered daily for 9 days as Klucel suspension starting 24 hrs after tumor inoculation relative to control; assay type: functional; settings: route intraperitoneal; in short: as §5
L1210 [27] = experiment: Antileukemic activity against mouse L1210 cells allografted in female BDF1 mouse assessed as change in body weight at 200 mg/kg, ip administered daily for 9 days as Klucel suspension starting 24 hrs after tumor inoculation; assay type: functional; settings: route intraperitoneal; in short: as §6
Mus musculus [28] = experiment: Toxicity in female BDF1 mouse allografted with mouse L1210 cells assessed as animal survival at 100 mg/kg, ip administered daily for 9 days as Klucel suspension starting 24 hrs after tumor inoculation measured on fifth day; assay type: organism-based; set-up: dose 100 mg/kg, route intraperitoneal; settings: in vivo; in short: as §7
L1210 [29] = experiment: Antileukemic activity against mouse L1210 cells allografted in female BDF1 mouse assessed as change in body weight at 12.5 mg/kg, ip administered daily for 9 days as Klucel suspension starting 24 hrs after tumor inoculation; assay type: functional; settings: route intraperitoneal; in short: as §6

SMILES: CC(=O)OCc1c(COC(C)=O)c(-c2ccc(Cl)cc2)n2c1CCC2
- Activity (Mus musculus [1]): Non-toxic
- Activity (Mus musculus [2]): Toxic
- T/C (L1210 [3]): 76%
- Activity (Mus musculus [4]): Non-toxic
- Activity (P388 [5]): -1.9 g
- Activity (Mus musculus [6]): Non-toxic
- Activity (Mus musculus [7]): Non-toxic
- T/C (L1210 [8]): 95%
- Activity (P388 [9]): -0.6 g
- T/C (P388 [10]): 119%
- T/C (L1210 [11]): 64%
- Activity (Mus musculus [12]): Non-toxic
- Activity (P388 [13]): 0.5 g
- T/C (L1210 [14]): 102%
- Activity (Mus musculus [15]): Non-toxic
- Activity (P388 [16]): -3.3 g
- Activity (P388 [17]): -0.2 g
- Activity (L1210 [18]): -1.8 g
- EC50 [19]: > 2.8 µg/mL
- T/C (L1210 [20]): 117%
- Activity (L1210 [21]): -3.8 g
- Activity (Mus musculus [22]): Non-toxic
- Activity (L1210 [23]): 0.6 g
- T/C (P388 [24]): 66%
- T/C (P388 [25]): 123%
- T/C (P388 [26]): 118%
- Activity (L1210 [27]): -3.8 g
- Activity (Mus musculus [28]): Non-toxic
- Activity (L1210 [29]): 0.7 g
